The text below walks through data of ChEMBL document CHEMBL1139997, “Structural basis for the activity of the RSK-specific inhibitor, SL0101” (Bioorg Med Chem, 2007).

The nature of series [1]: Inhibition of RSK expressed in SF9 cells.
Series [2] in a line: Inhibition of RSK expressed in SF9 cells at 10 uM. The conditions noted are these: Homo sapiens.
Series [3] deals with MCF7. The series can be described thus: Antiproliferative activity against human MCF7 cells at 15 uM. The format is functional. The gist of the method:
(§1)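 MCF-7 or MCF-10A cells were seeded at 5000 per well in ATCC-recommended medium. After 24 h the medium was replaced with medium containing compound or vehicle. Viability was read 48 h later by luminescent cell-viability reagent. Results are fold proliferation as % of vehicle-treated cells, mean of n = 2 in quadruplicate ± SD. EC50 was obtained by best-fit curve analysis.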

The nature of series [4]: Antiproliferative activity against human MCF10A cells at 15 uM. The format is cell-based. The conditions noted are these: mcf-10a. The gist of the method: as §1
For series [5], the system named is MCF7. Briefly: Antiproliferative activity against human MCF7 cells at 75 uM after 48 hrs. The series is classed as functional, cell-based. The gist of the method: as §1
A short description of series [6]: Growth inhibition of human MCF10A cells at 75 uM 48 hrs. The series is classed as cell-based, MCF-10A. The gist of the method: as §1
For series [7], the species on record is Homo sapiens. The series can be described thus: Inhibition of RSK activity at 75 uM.
The test system of series [8] is MCF7. Briefly: Inhibition of RSK mediated mitogen-induced p140 phosphorylation in MCF7 cells pretreated at 75 uM. The series is classed as cell-based. As to conditions: Homo sapiens. The gist of the method:
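MCF-7 cells were seeded at 3×10^5 per well and serum-starved 24 h. They were pre-incubated with inhibitor or vehicle (2 h per legend; methods state 4 h), then given 500 nM PMA or vehicle for 20 min. Cells were lysed in boiling SDS buffer without DTT, and lysates were normalized for total protein before immunoblotting for phospho-p140.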

Series [9] is described as follows: Antiproliferative activity against human MCF10A cells up to 200 uM after 48 hrs. The conditions noted are these: mcf-10a. The series is classed as cell-based. The gist of the method:
as §1

Series [10] relates to MCF7. The series can be described thus: Antiproliferative activity against human MCF7 cells at >100 uM after 48 hrs. The series is classed as functional, cell-based. The method, boiled down:
as §1

Series [11] relates to MCF7. Briefly: Antiproliferative activity against human MCF7 cells at 100 uM after 48 hrs. The format is functional. The gist of the method:
as §1

Series [12] has as its system MCF7. Briefly: Antiproliferative activity against human MCF7 cells after 48 hrs. The series is classed as functional, cell-based. The method, boiled down: as §1

The source made the active and inactive calls. No cut-off for these calls is given here.

In the case of `COc1ccc(-c2oc3cc(OC)cc(OC)c3c(=O)c2O[C@@H]2O[C@@H](C)[C@H](OC(C)=O)[C@@H](OC(C)=O)[C@H]2O)cc1`, the outcome in series [1] (Homo sapiens) was inactive.
Consider `CC(=O)Oc1ccc(-c2oc3cc(OC(C)=O)cc(OC(C)=O)c3c(=O)c2O[C@@H]2O[C@@H](C)[C@H](OC(C)=O)[C@@H](OC(C)=O)[C@H]2OC(C)=O)cc1`, for which, in [2], the inhibition – broadly, the share of the control response that was lost under treatment – came to 50%. For the same compound, the Activity in series [3] was 50%; in [4], “Not Active”.
As for `CC(=O)O[C@@H]1[C@@H](OC(C)=O)[C@@H](O)[C@H](Oc2c(-c3ccccc3)oc3cccc(O)c3c2=O)O[C@H]1C`, the result in series [5] and in [7] was Active. The inhibition at 48 h, 75 µM in series [6] was 25%. Further, the IC50 – broadly, the concentration at which inhibition is half-maximal – in [1] worked out at 13.2 µM. The inhibition in [8] is 50%.
Consider `CC(=O)O[C@@H]1[C@@H](OC(C)=O)[C@@H](O)[C@H](Oc2c(-c3ccc(O)cc3)oc3cc(O)cc(O)c3c2=O)O[C@H]1C`, for which, in series [9], the Activity result was “Not Active”. For the same compound, in series [10], the result was Active.
Consider `CC(=O)O[C@@H]1[C@@H](OC(C)=O)[C@@H](O)[C@H](Oc2c(-c3ccc(O)cc3)oc3cc(O)ccc3c2=O)O[C@H]1C`, for which the Activity in series [11] amounted to 50%. In [1], this compound yielded an IC50 of 24.6 µM.
With `CC(=O)O[C@@H]1[C@@H](OC(C)=O)[C@@H](O)[C@H](Oc2c(-c3ccc(O)cc3)oc3cccc(O)c3c2=O)O[C@H]1C`, the outcome in series [5], in [7] and in [8] was Active. Besides, in [6], the inhibition at 48 h, 75 µM was 25%. The same compound returned an IC50 in [1] of 1.56 µM.
On to `C[C@@H]1O[C@@H](Oc2c(-c3ccc(O)cc3)oc3cc(O)cc(O)c3c2=O)[C@H](O)[C@H](O)[C@H]1O` [AFZELIN], for which the result in series [12] was inactive. The compound also returned an IC50 in series [1] of 4.37 µM.
`CCO[C@@H]1[C@@H](OCC)[C@@H](O)[C@H](Oc2c(-c3ccc(O)cc3)oc3cc(O)cc(O)c3c2=O)O[C@H]1C` registered an IC50 in series [1] of 0.129 µM.
